Results from PMC5372383 (Nature, 2017).

Assays:
[1] = molecular target: ENL YEATS mutants (alanine mutation of the “R-Kac”-binding residues), ITC; test: ITC
[2] = test system: HeLa cells; test: JQ1 proliferation in HeLa cells; type: cell-based, human; conditions: GFP, AF9 or ENL sgRNAs, n = 5
Outline: (§1)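 HeLa and U2OS cells were kept in DMEM with 10% FBS, 2 mM L-glutamine, penicillin/streptomycin and plasmocin. They were transduced with GFP, AF9 or ENL sgRNAs by spin infection at 1500 rcf, 35°C for 90 min, then selected or sorted 48 h after infection. Cells were treated with JQ1, and viability was measured by CellTiter-Glo luminescence.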

[3] = test system: iCas9-MOLM-13 cells; test: RNA-seq of JQ1-treated iCas9-MOLM-13 cells; type: cell-based, human; conditions: iCas9-MOLM-13, 50 nM JQ1 24 h vs DMSO
[4] = test system: U2OS cells; test: JQ1 proliferation in U2OS cells; type: cell-based, human; conditions: GFP, AF9 or ENL sgRNAs, n = 5
Outline: as §1

[5] = test system: leukaemia cell lines; type: cell-based, human; conditions: shENL vs shNT, MLL-rearranged leukaemia cells, n = 3
Outline: (§2)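 MLL-rearranged leukaemia lines were grown in RPMI with 10% FBS, 2 mM L-glutamine, penicillin/streptomycin and plasmocin. Cells were transduced with sgRNAs (MOLM-13) or shNT/shENL shRNAs (panel) by spin infection (1500 rcf, 35°C, 90 min), then selected or sorted 48 h post infection. They were exposed to JQ1 or DMSO, and viability was read by CellTiter-Glo luminescence. MOLM-13 proliferation was normalised to DMSO.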

[6] = test system: MOLM-13 cells; test: JQ1 proliferation / viability; type: cell-based, human; conditions: MOLM-13, sgRNA depletion; proliferation normalized to DMSO, n = 5
Outline: as §2

Molecule | fold affinity drop against the wild type [1] [fold] | JQ1 sensitivity on ENL silencing, HeLa [2] | JQ1-induced transcriptional changes on ENL depletion, including MYC [3] | JQ1 sensitivity on ENL silencing, U2OS [4] | JQ1 sensitivity on ENL silencing [5] | sensitivity to JQ1 on depletion of ENL or other SEC components [6]
H3_(17–28)K27ac peptide (from UniProt P68431 18-29) | 2.3 | – | – | – | – | –
Cc1sc2c(c1C)C(c1ccc(Cl)cc1)=N[C@@H](CC(=O)OC(C)(C)C)c1nnc(C)n1-2 [JQ1] | – | not in HeLa | markedly enhanced JQ1-induced transcriptional changes | not in HeLa or U2OS cells | Increased JQ1 sensitivity | sensitized MOLM-13 cells
